Measured values as given in the array DNA melting data of Ke et al. (doi:10.1101/2024.01.08.574731).

Columns and labels:
[1] = folding enthalpy; higher = less favourable; fluorescence melt of hairpins on a sequencing array, two-state fit; conditions: sodium 0.088 M
Procedure, shortened: (§1)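 Melting temperature and folding enthalpy were obtained by bootstrapped two-state fitting. Fits used Cy3 fluorescence of library hairpins with annealed Cy3 and quencher oligos on a sequenced MiSeq flow cell, imaged in 50 mM Na-HEPES pH 8.0, 25 mM NaCl in 2.5 °C steps up to 60 °C and normalised to pre-quench Cy3 and control constructs. Four replicates were combined by inverse-variance weighting, and fitted temperatures were raised by 9.35 °C to match UV melts.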

[2] = melting temperature; fluorescence melt of hairpins on a sequencing array, two-state fit, raised by 9.35 °C to match UV melts; conditions: sodium 0.088 M
Procedure, shortened: as §1

| Sequence | folding enthalpy [1] [kcal/mol] | Tm [2] [°C] |
| --- | --- | --- |
| GGGTACGAAAGTAACCC ((((((....))).))) | -26.9 | 54.3 |
| GGTGCACGAAAGTGGACC (((.(((....))).))) | -38.1 | 65.7 |
| GATCGCAGGCGCGATC ((((((....)))))) | -35.1 | 68.3 |
| CGGCACGGAAACGTCCG (((.(((....)))))) | -21.8 | 47.9 |
| GATTAGCGAAAGCTGATC (((.(((....))).))) | -31 | 51.1 |
| GGTCATGGAAACATAACC (((.(((....))).))) | -18.5 | 31.6 |
| GTGACCGGAAACGGTTAC ((.((((....)))).)) | -26.4 | 54.9 |
| GCTTTAGCGAAAGCTAGC (((..(((....)))))) | -8.44 | 42.3 |
| GGAACGGAAACGTTCC ((((((....)))))) | -40.4 | 64.2 |
| GCTTTGCGAAAGCGACGC ((.(.((....)).).)) | -15.2 | 47.6 |
| GCGGTCGAAAGACTTCGC ((((((....)))..))) | -21.6 | 47.6 |
| GGGCGCGGAAACACGCCC (((((.(....).))))) | -34 | 66.5 |
| GTTCGGGGAAACCTGAGC (.((.((....)).)).) | -20.5 | 32.6 |
| GAATAACGAAAGTTTTTC (((.(((....))).))) | -28.6 | 32 |
| GTTTTCCGAAAGGAAAC (((.(((....)))))) | -13.6 | 47.8 |
| GCAACGGGAAACCGTCGC ((.((((....)))).)) | -28.3 | 49.4 |
| GGATCCGAAAGGAAATCC ((((((....)))..))) | -25.9 | 38.2 |
| GCCACTCGAAAGAGAGGC (((.(((....))).))) | -39.1 | 60 |
| GAGACGGGAAACCGTCTC (((((((....))))))) | -28 | 69 |
| GATCAGCGGCTGATC ((((((...)))))) | -51 | 50.7 |
| GTTATCGAAAGATGAAC ((((((....))).))) | -13.2 | 26.4 |
| GTGTTTGGAAACAAACAC (((((((....))))))) | -47.9 | 59.6 |
| GTCATGACGAAAGTCGAC (((..(((....)))))) | -14.9 | 38.6 |

| Sequence | folding enthalpy [1] [kcal/mol] | Tm [2] [°C] |
| --- | --- | --- |
| GCCATGCGAAAGCAAGGC (((.(((....))).))) | -42.6 | 60.5 |
| GGTCGCGAAAGCGAAACC ((((((....)))..))) | -11.9 | 50 |
| GAATCCGAAAGGATATTC ((((((....)))..))) | -13.1 | 33.6 |
| GAGACGCGAAAGCGCTC (((.(((....)))))) | -14.3 | 50 |
| GATCTGAACACAGATC ((((((....)))))) | -34.7 | 48.4 |
| GCTGTGCGAAAGCGCCGC ((.(.((....)).).)) | -18.6 | 49.6 |
| GTAGAAGCGAAAGCTTAC (((..(((....)))))) | -11.6 | 30.1 |
| GCATATGGAAACGTATGC (((((.(....).))))) | -33.3 | 47 |
| GTTGCGCGAAAGCGGAAC (((.(((....))).))) | -30.9 | 67.6 |
| GGTCTGCCGAAAGGCACC (((..(((....)))))) | -6.75 | 28.8 |
| GTATCGGGAAACCGATAC (((((((....))))))) | -42.3 | 62.2 |
| GCATCGCGAAAGCAAAGC ((.(.((....)).).)) | -9.75 | 38.9 |
| GGCTATCGAAAGATTGCC (((.(((....))).))) | -41.3 | 55.7 |
| GCTTTCGAAAGAAGAGC ((((((....))).))) | -17.5 | 37.3 |
| GTCTTGGGAAACCGAGAC ((((.((....)).)))) | -33 | 49.9 |
| CGATCGGAAACGATTTCG ((((((....)))..))) | -20.4 | 30.2 |
| GATCGCAATCGCGATC ((((((....)))))) | -32.2 | 67.9 |
| GATCTGAATTCAGATC ((((((....)))))) | -41.6 | 50.2 |
| GAAAAAGCGAAAGCTTTC (((..(((....)))))) | -12.1 | 33.2 |
| GCCAAGGGAAACCCTGGC ((((.((....)).)))) | -31.9 | 52.2 |
| GGTCTTACGAAAGTAACC (((..(((....)))))) | -10.7 | 25.7 |
| GGCATTGGAAACAATACC ((.((((....)))).)) | -25.4 | 36.6 |
| GCCTCCGAAAGGACTGGC ((((((....)))..))) | -27.8 | 44.4 |

| Sequence | folding enthalpy [1] [kcal/mol] | Tm [2] [°C] |
| --- | --- | --- |
| GGGTTCGAAAGAACACCC ((((((....)))..))) | -11.8 | 55.1 |
| TTATGGAAACATAA (((((....))))) | -8.55 | 22.8 |
| GCAGTGCCGAAAGGCTGC (((..(((....)))))) | -14.8 | 49.8 |
| GATCTACTAGTAGATC ((((((....)))))) | -46.8 | 51.7 |
| GATCATTATAATGATC ((((((....)))))) | -33.1 | 49.7 |
| GCTATATCGAAAGATAGC (((..(((....)))))) | -25.2 | 36.2 |
| GCTGAGCGAAAGCGGAGC (((..((....))..))) | -26.9 | 62.4 |
| GCGTCAGGAAACTGGTGC ((..(((....)))..)) | -27.1 | 41.6 |
| GCGTTCAGACGC ((((....)))) | -23.8 | 53.6 |
| GGTATACGAAAGTAAACC (((.(((....))).))) | -28.4 | 43.6 |
| GCTTGGCGAAAGCCTTGC ((..(((....)))..)) | -18.1 | 43.5 |
| GTGGGCGAAAGCCCGCAC ((((((....)))..))) | -10.2 | 58.6 |
| GACCACCGAAAGGTAGTC (((.(((....))).))) | -31.6 | 47 |
| GTCCTTCGAAAGAAAGAC (((.(((....))).))) | -19.1 | 34.4 |
| GTTGACGGAAACGTCAGC (.(((((....))))).) | -22 | 52.5 |
| GTGAAATCGAAAGATCAC (((..(((....)))))) | -17 | 32.8 |
| GATAATGGAAACATTATC (((((((....))))))) | -43.9 | 48.4 |
| GCGAGCGAAAGCTTCGC ((((((....))).))) | -28 | 66.1 |
| GGGGTTGCGAAAGCACCC (((..(((....)))))) | -19 | 59.5 |
| GTACGTGGAAACGTGTAC ((((..(....)..)))) | -12.3 | 37.4 |
| GTGGGCGGAAACGCTCGC (.(.(((....))).).) | -21.3 | 49.9 |
| GATCGGGTCGCCGATC ((((((....)))))) | -7.84 | 65.3 |
| GTCCCAGGAAACTAGGAC ((((.((....)).)))) | -21.5 | 35.9 |

| Sequence | folding enthalpy [1] [kcal/mol] | Tm [2] [°C] |
| --- | --- | --- |
| GCGTGAGGAAACTTACGC ((((.((....)).)))) | -33.8 | 52 |
| GTCCTCGAAAGAGAGAC ((((((....))).))) | -20.2 | 46.6 |
| GATCGGGTGACCGATC ((((((....)))))) | -36.4 | 67 |
| GATCCCTTCAGGGATC ((((((....)))))) | -31.4 | 68.3 |
| GGGCCAGGAAACCAGCCC ((((..(....)..)))) | -26.8 | 43.9 |
| GCATAGCGAAAGCTGTGC (((.(((....))).))) | -50.8 | 59.9 |
| GATCTATTCATAGATC ((((((....)))))) | -35.8 | 49.9 |
| GCGGGCACGAAAGTGCGC (((..(((....)))))) | -10.2 | 52.5 |
| GGATTCGAAAGAATTCC ((((((....))).))) | -20.4 | 42.6 |
| GATCTACCAATAGATC ((((((....)))))) | -25.6 | 38.1 |
| GATGGCGAAAGCCCATC ((((((....))).))) | -16.6 | 52.4 |
| GCCCCCCGAAAGGGCGGC (((.(((....))).))) | -32.6 | 60.2 |
| GTGCTACGAAAGTACAC (((.(((....)))))) | -25.5 | 45.3 |
| GTATCAGGAAACCGATAC (((((.(....).))))) | -30.7 | 38.1 |
| GTGCCCGAAAGGGGGCAC ((((((....)))..))) | -22.2 | 69.1 |
| GCATACTCGAAAGAGTGC (((..(((....)))))) | -16.8 | 39 |
| GATCTGGCCTCAGATC ((((((....)))))) | -41.7 | 51.7 |
| GATCACACCAGTGATC ((((((....)))))) | -38.6 | 59 |
| GATCAGTCAACTGATC ((((((....)))))) | -37.6 | 50.9 |
| GTCGTCGGAAACGATGAC (((.(((....))).))) | -44.4 | 55.5 |
| GATCTAATTTAGATC ((((((...)))))) | -30.8 | 41.4 |
| GATCGTGTTACGATC ((((((...)))))) | -35.6 | 56.9 |
| GTAGGCGGAAACACCTAC (((((.(....).))))) | -25.8 | 44.5 |
